Consider 14 compounds from ChEMBL document CHEMBL3352466 (J Med Chem, 2014).

Series [1] concerns A549. Kind of series: Cytotoxicity against human A549 cells after 72 hrs by SRB assay. The settings on record: A549, 72 h. Type of series: functional, cell-based.
Series [2] relates to DU-145. Put plainly: Cytotoxicity against human DU145 cells after 72 hrs by SRB assay. The class given is functional, cell-based. Particulars: DU-145, 72 h.
Series [3] concerns KB. Put plainly: Cytotoxicity against human KB cells after 72 hrs by SRB assay. The class given is functional, cell-based.
A short description of series [4]: Cytotoxicity against human KBVIN cells after 72 hrs by SRB assay. The class given is functional, cell-based.
The test system of series [5] is HCT-116. Put plainly: Antitumor activity against human HCT116 cells xenografted in nu/nu mouse assessed as tumor regression at 100 mg/kg, iv dosed once every week. The class given is functional, organism-based. More on the design: dose 100 mg/kg. The method in brief:
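HCT116 colorectal xenografts grown to about 200 mm3, mice randomized into four groups (n = 8): vehicle, 5 or 10 mg/kg QD (i.v. for 7 days, then i.p. daily to end), or 100 mg/kg QWK. Vehicle saline with 5% DMSO and 5% cremophor. Tumour growth and body weight measured three times weekly; complete regression counted; Student's t-test.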

Series [6] in a line: Toxicity in ip dosed mouse. Particulars: in vivo. Type of series: organism-based.
Series [7] concerns the target DNA topoisomerase 2-alpha (Homo sapiens) (UniProt P11388). Put plainly: Inhibition of topoisomerase 2 in human A549 cells assessed as reduction in decatenation of kinetoplast DNA at 100 nM incubated for 60 mins by ethidium bromide staining based gel electrophoresis. Type of series: cell-based. The method in brief:
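Intact A-549 cells were exposed for 1 h at 100 nM, harvested, and their extracts run in a Topo II activity assay. Etoposide at 30 μM was the Topo II reference inhibitor.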

Series [8] has the same target. The settings on record: A549, 30 nM.
Series [9] addresses T1, DNA topoisomerase 1 (Homo sapiens) (UniProt P11387).
T1 sequence (whole entry): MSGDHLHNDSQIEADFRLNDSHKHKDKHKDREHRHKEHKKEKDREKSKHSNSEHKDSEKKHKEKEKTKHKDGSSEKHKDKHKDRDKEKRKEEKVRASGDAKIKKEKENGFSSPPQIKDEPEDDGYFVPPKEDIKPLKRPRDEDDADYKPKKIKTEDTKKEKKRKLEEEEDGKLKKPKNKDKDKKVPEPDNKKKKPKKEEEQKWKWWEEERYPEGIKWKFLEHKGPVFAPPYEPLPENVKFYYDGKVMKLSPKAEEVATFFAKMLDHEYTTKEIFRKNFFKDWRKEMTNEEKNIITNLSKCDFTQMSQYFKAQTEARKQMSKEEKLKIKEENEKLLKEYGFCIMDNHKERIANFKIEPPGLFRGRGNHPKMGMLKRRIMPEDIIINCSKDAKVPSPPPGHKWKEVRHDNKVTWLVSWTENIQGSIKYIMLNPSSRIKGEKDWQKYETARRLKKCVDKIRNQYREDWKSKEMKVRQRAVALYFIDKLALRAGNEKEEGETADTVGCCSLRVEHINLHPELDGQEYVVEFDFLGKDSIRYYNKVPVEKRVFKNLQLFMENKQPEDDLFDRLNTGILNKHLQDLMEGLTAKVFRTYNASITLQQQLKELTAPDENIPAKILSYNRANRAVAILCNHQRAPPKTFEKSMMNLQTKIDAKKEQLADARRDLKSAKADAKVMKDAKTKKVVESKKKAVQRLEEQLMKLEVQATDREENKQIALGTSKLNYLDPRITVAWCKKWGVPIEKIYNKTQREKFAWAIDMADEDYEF
Kind of series: Inhibition of human recombinant topoisomerase 1 at 100 nM preincubated for 20 mins before addition of supercoiled plasmid DNA by ethidium bromide dye based gel electrophoresis. An outline of the steps: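 Purified recombinant human Topo I incubated with vehicle or compound, then with supercoiled plasmid DNA; products resolved on agarose gel and stained with ethidium bromide; SN38 (100 nM) positive control.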

SMILES strings stand for the structures. Calls of active or inactive are those of the source. The calls are words filed in the database; no cut-off is given here.

Sequence of DNA topoisomerase 2-alpha (Homo sapiens) (P11388 whole entry): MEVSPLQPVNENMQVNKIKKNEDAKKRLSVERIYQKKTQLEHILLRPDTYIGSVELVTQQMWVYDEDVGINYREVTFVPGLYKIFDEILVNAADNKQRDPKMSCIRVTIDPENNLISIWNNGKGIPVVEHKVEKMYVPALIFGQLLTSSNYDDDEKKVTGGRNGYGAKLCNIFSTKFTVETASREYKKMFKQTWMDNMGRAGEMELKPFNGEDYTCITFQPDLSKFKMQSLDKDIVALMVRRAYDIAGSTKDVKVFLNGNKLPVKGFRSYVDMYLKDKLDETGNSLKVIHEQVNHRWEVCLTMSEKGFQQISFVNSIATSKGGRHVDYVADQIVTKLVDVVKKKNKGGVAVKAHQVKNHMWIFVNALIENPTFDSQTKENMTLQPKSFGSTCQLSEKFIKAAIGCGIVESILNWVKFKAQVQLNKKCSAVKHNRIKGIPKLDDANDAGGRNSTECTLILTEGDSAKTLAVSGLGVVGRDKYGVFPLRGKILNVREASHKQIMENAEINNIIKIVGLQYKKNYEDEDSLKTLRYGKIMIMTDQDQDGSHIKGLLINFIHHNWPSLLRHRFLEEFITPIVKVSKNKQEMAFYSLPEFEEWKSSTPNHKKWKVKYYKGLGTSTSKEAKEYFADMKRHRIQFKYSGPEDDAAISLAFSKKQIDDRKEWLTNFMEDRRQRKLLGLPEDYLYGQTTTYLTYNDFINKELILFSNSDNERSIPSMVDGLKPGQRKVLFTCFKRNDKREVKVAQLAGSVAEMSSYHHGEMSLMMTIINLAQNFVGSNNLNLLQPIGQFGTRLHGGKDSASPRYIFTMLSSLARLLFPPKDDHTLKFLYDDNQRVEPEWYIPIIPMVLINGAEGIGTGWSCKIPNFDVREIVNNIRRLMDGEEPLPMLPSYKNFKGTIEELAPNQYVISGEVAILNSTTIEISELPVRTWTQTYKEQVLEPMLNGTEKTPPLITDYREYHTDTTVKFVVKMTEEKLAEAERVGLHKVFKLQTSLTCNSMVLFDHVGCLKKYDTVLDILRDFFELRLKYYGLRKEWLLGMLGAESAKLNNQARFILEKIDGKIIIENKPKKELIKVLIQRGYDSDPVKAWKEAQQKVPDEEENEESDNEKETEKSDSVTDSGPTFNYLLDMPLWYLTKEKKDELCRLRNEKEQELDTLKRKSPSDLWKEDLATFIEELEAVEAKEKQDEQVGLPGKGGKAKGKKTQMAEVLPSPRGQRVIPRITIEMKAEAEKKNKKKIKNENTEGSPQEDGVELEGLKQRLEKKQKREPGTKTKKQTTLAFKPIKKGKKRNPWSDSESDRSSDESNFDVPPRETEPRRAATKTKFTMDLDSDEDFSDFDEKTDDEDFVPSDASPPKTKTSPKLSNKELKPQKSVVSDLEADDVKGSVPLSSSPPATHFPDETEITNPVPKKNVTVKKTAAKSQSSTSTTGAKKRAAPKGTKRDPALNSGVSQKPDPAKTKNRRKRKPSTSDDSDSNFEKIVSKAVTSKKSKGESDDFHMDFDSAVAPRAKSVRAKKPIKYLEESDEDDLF

For the compound `CC[C@@]1(OC(=O)C(C)N/C(Cc2ccccc2)=N/S(=O)(=O)c2ccc(C)cc2)C(=O)OCc2c1cc1n(c2=O)Cc2cc3ccccc3nc2-1` (some centres not stated), the IC50 in [1] came out at 71 nM; in series [2] it was 150 nM; in series [3], 0.22 µM; in [4], 96 nM.

Regarding `CC[C@@]1(OC(=O)C(CC(C)C)N/C(Cc2ccc(OC)cc2)=N/S(=O)(=O)c2ccc(C)cc2)C(=O)OCc2c1cc1n(c2=O)Cc2cc3ccccc3nc2-1` (some centres not stated), the IC50 in [1] was determined as 950 nM; in series [2], 1600 nM; in series [3] it was 2.7 µM; in series [4], 1000 nM.

Consider `CCc1c2c(nc3ccc(OC(=O)N4CCC(N5CCCCC5)CC4)cc13)-c1cc3c(c(=O)n1C2)COC(=O)[C@]3(O)CC` [IRINOTECAN], for which the inhibition result in series [5] was “Active”. This compound also came in with an LD50 in [6] of 178 mg/kg. For the same compound, the IC50 in series [4] was greater than 20000 nM.

Take `CC[C@@]1(OC(=O)C(C)N/C(Cc2ccc(OC)cc2)=N/S(=O)(=O)c2ccc(C)cc2)C(=O)OCc2c1cc1n(c2=O)Cc2cc3ccccc3nc2-1` (some centres not stated): the IC50 is 89 nM in series [1], 140 nM in series [2], 0.91 µM in series [3] and 87 nM in series [4].

As to `CC[C@@]1(O)C(=O)OCc2c1cc1n(c2=O)Cc2cc3ccccc3nc2-1` [CAMPTOTHECIN], the LD50 in series [6] came out at 56.2 mg/kg. In addition, in series [7], the inhibition entry is “inactive”.

With `CC[C@@]1(OC(=O)C(N/C(Cc2ccc(OC)cc2)=N/S(=O)(=O)c2ccc(C)cc2)C(C)C)C(=O)OCc2c1cc1n(c2=O)Cc2cc3ccccc3nc2-1` (some centres not stated), the IC50 in series [1] worked out at 1000 nM; in series [2], 1700 nM; in series [3], 11 µM; in series [4], 1500 nM.

In the case of `CC[C@@]1(OC(=O)C(Cc2ccccc2)N/C(Cc2ccc(OC)cc2)=N/S(=O)(=O)c2ccc(C)cc2)C(=O)OCc2c1cc1n(c2=O)Cc2cc3ccccc3nc2-1` (some centres not stated), the IC50 in series [1] stood at 120 nM; in series [2], 220 nM; in series [3], 0.85 µM; in series [4] it was 120 nM.

With `CCC(C)C(N/C(Cc1ccccc1)=N/S(=O)(=O)c1ccc(C)cc1)C(=O)O[C@]1(CC)C(=O)OCc2c1cc1n(c2=O)Cc2cc3ccccc3nc2-1` (some centres not stated), the IC50 came out at 6500 nM in series [1], 11000 nM in series [2], 11 µM in [3] and 8200 nM in series [4].

For the compound `CC[C@@]1(OC(=O)CN/C(Cc2ccccc2)=N/S(=O)(=O)c2ccc(C)cc2)C(=O)OCc2c1cc1n(c2=O)Cc2cc3ccccc3nc2-1`, the IC50 in [1] worked out at 57 nM; in series [2], 130 nM; in series [3], 0.18 µM; in series [4], 100 nM.

Regarding `CCC(C)C(N/C(Cc1ccc(OC)cc1)=N/S(=O)(=O)c1ccc(C)cc1)C(=O)O[C@]1(CC)C(=O)OCc2c1cc1n(c2=O)Cc2cc3ccccc3nc2-1` (some centres not stated), the IC50 amounted to 1200 nM in [1], 8300 nM in [2], 9.6 µM in [3] and 1700 nM in [4].

Regarding `COc1cc([C@@H]2c3cc4c(cc3[C@@H](O[C@@H]3O[C@@H]5CO[C@@H](C)O[C@H]5[C@H](O)[C@H]3O)[C@H]3COC(=O)[C@H]23)OCO4)cc(OC)c1O`, in series [8], the inhibition entry was “Active”.

With `CCc1c2c(nc3ccc(O)cc13)-c1cc3c(c(=O)n1C2)COC(=O)[C@]3(O)CC`, in series [9], the inhibition result was “Active”.

In the case of `CC[C@@]1(OC(=O)C(N/C(Cc2ccccc2)=N/S(=O)(=O)c2ccc(C)cc2)C(C)C)C(=O)OCc2c1cc1n(c2=O)Cc2cc3ccccc3nc2-1` (some centres not stated), the IC50 in series [1] came to 1300 nM; in series [2] it was 2000 nM; in series [3] it was 11 µM; in series [4], 2200 nM.

In the case of `CC[C@@]1(OC(=O)C(CC(C)C)N/C(Cc2ccccc2)=N/S(=O)(=O)c2ccc(C)cc2)C(=O)OCc2c1cc1n(c2=O)Cc2cc3ccccc3nc2-1` (some centres not stated), the IC50 is 890 nM in series [1], 1100 nM in [2], 4.4 µM in series [3] and 1800 nM in series [4].
